The source of these data is the array DNA melting data of Ke et al. (doi:10.1101/2024.01.08.574731).

Series [1] in a line: melting temperature; fluorescence melt of hairpins on a sequencing array, two-state fit, raised by 9.35 °C to match UV melts. Particulars: sodium 0.088 M. The method in brief:
(§1)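 In 50 mM Na-HEPES pH 8.0 containing 25 mM NaCl, hairpins from the library on a sequenced MiSeq flow cell were imaged for Cy3 fluorescence at 2.5 °C steps up to 60 °C, with Cy3 and quencher oligos annealed. After normalisation to pre-quench Cy3 and to control constructs, two-state fits with bootstrapping gave melting temperature and folding enthalpy. Four replicates were combined by inverse-variance weighting, and fitted temperatures were shifted up by 9.35 °C to match UV melts.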

Series [2] is described as follows: folding enthalpy; higher = less favourable; fluorescence melt of hairpins on a sequencing array, two-state fit. Particulars: sodium 0.088 M. The method in brief: as §1

For GTCCACCCGAAAGGGGAC (((..(((....)))))), in series [1], the Tm came out at 47 °C. Moreover, in series [2], the folding enthalpy is -18.5 kcal/mol.

Regarding GGATTCGGAAACGAATCC (((((((....))))))), the Tm in series [1] came to 67.1 °C. Also, in series [2], the folding enthalpy was -35.8 kcal/mol.

As for GTGGGGCGAAAGCCCAC (((.(((....)))))), the Tm in series [1] came to 62.6 °C. In addition, in series [2], the folding enthalpy was -12.8 kcal/mol.

Consider GATGGCGAAAGCCCATC ((((((....))).))), for which the Tm in series [1] amounted to 52.4 °C. Also, in series [2], the folding enthalpy is -16.6 kcal/mol.

As for GAGGTACGAAAGTAGCTC (((.(((....))).))), the Tm in series [1] worked out at 57.9 °C. The folding enthalpy in series [2] is -44.4 kcal/mol.

On to GCACTGCGAAAGCTGCGC ((.(.((....)).).)), for which, in series [1], the Tm turned out to be 57.1 °C. Besides, the folding enthalpy in series [2] is -22.5 kcal/mol.

GAAACGGGAAACCATTTC ((((.((....)).)))): in series [1], the Tm was determined as 28.8 °C. Also, the folding enthalpy in series [2] is -21.5 kcal/mol.

As to ATCTCGAAAGAGAT (((((....))))), the Tm in series [1] was 51.1 °C. Also, the folding enthalpy in series [2] was -20.9 kcal/mol.

For the sequence GCTGCTCGAAAGAGTAGC (((.(((....))).))), in series [1], the Tm turned out to be 62.1 °C. Further, in series [2], the folding enthalpy is -38.9 kcal/mol.

Take CGGTTCGGAAACGAGCCG (((.(((....))).))): in series [1], the Tm amounted to 58.6 °C. Further, in series [2], the folding enthalpy was -50.5 kcal/mol.

As for GAAGGTGGAAACGCCTTC (((((.(....).))))), the Tm in series [1] stood at 51.9 °C. In addition, in series [2], the folding enthalpy is -31.9 kcal/mol.

GCCGGGACGAAAGTCGGC (((..(((....)))))): the Tm in series [1] was 60.9 °C. Moreover, the folding enthalpy in series [2] was -29.8 kcal/mol.

As to GCCATGCGAAAGCATTGC ((.((((....)))).)), the Tm in series [1] was 54 °C. Further, in series [2], the folding enthalpy is -21.2 kcal/mol.

As to GATCCGTGAGCGGATC ((((((....)))))), the Tm in series [1] came to 65.9 °C. The folding enthalpy in series [2] is -35.6 kcal/mol.

As for GTTGTCGGAAACAACAAC (((((.(....).))))), the Tm in series [1] was 40.2 °C. Further, the folding enthalpy in series [2] is -23.4 kcal/mol.

For GATCTAGGAAACTGGATC ((((.((....)).)))), in series [1], the Tm turned out to be 41.8 °C. Moreover, the folding enthalpy in series [2] was -34 kcal/mol.

As to GAATCGCGAAAGCGTTC (((.(((....)))))), in series [1], the Tm stood at 42 °C. In series [2], the folding enthalpy is -12.3 kcal/mol.

Take GATCTAGGTTTAGATC ((((((....)))))): the Tm in series [1] was found to be 41.1 °C. In addition, in series [2], the folding enthalpy is -28.5 kcal/mol.

With GATCATCCGGATGATC ((((((....)))))), the Tm in series [1] was found to be 54.8 °C. The folding enthalpy in series [2] was -52.5 kcal/mol.

In the case of GGACGACCGAAAGGTTCC (((..(((....)))))), in series [1], the Tm is 31.3 °C. Besides, the folding enthalpy in series [2] is -13.8 kcal/mol.

GATCAGGACGCTGATC ((((((....)))))): the Tm in series [1] was 54.2 °C. For the same sequence, in series [2], the folding enthalpy was -41.7 kcal/mol.

With GAAGCCGAAAGGCAATTC ((((((....)))..))), the Tm in series [1] is 39.6 °C. Moreover, in series [2], the folding enthalpy is -13.7 kcal/mol.

For GTCATGCGAAAGCAGAC (((.(((....)))))), the Tm in series [1] is 49.8 °C. In series [2], the folding enthalpy is -22.4 kcal/mol.

Turning to GCACTCACGAAAGTGTGC (((..(((....)))))), the Tm in series [1] was determined as 48.7 °C. The folding enthalpy in series [2] was -23 kcal/mol.

In the case of GGTGATGGAAACATCGTC (..((((....))))..), the Tm in series [1] stood at 32.9 °C. For the same sequence, in series [2], the folding enthalpy was -18.1 kcal/mol.

Consider GTAGTAGGAAACTATTAC (((.(((....))).))), for which the Tm in series [1] was 29.9 °C. The folding enthalpy in series [2] is -17.7 kcal/mol.

Consider GCCGGGCGAAAGCCGAGC ((..(((....)))..)), for which the Tm in series [1] came to 57.4 °C. In series [2], the folding enthalpy is -14.8 kcal/mol.

In the case of GTCCTTGGAAACAAGAAC ((.((((....)))).)), in series [1], the Tm came to 30.5 °C. Besides, the folding enthalpy in series [2] is -14.2 kcal/mol.

Take GCCAGACGAAAGTCGGGC (((.(((....))).))): the Tm in series [1] worked out at 68.6 °C. Besides, the folding enthalpy in series [2] is -34 kcal/mol.

Take GCGCCACGAAAGTGTCGC (((.(((....))).))): in series [1], the Tm is 63.3 °C. Moreover, in series [2], the folding enthalpy was -41.7 kcal/mol.

For CGAGCGGAAACGCATCG ((((((....))).))), in series [1], the Tm amounted to 48.5 °C. In addition, the folding enthalpy in series [2] was -20.9 kcal/mol.

With GTATCGGAAACGATAC ((((((....)))))), the Tm in series [1] worked out at 55.5 °C. Moreover, the folding enthalpy in series [2] is -40.4 kcal/mol.

Consider GCACTGGAAACAGTGC ((((((....)))))), for which the Tm in series [1] was determined as 65.2 °C. In addition, the folding enthalpy in series [2] is -38.3 kcal/mol.

As for GGAATAGGAAACCATTCC (((((.(....).))))), the Tm in series [1] worked out at 34.3 °C. Moreover, the folding enthalpy in series [2] was -25.7 kcal/mol.

Turning to GATCCTATCGAGGATC ((((((....)))))), in series [1], the Tm was 51.9 °C. Moreover, in series [2], the folding enthalpy is -27.1 kcal/mol.

As for GGAGTCGAAAGACTTTCC ((((((....)))..))), the Tm in series [1] is 34 °C. For the same sequence, in series [2], the folding enthalpy is -11.1 kcal/mol.

On to GACGGGACGAAAGTCGTC (((..(((....)))))), for which the Tm in series [1] amounted to 45.8 °C. Moreover, in series [2], the folding enthalpy is -17.1 kcal/mol.

GATGTCGGAAACGACATC (((((((....))))))): the Tm in series [1] was found to be 68.4 °C. Besides, the folding enthalpy in series [2] is -36.4 kcal/mol.

Consider GGTTTCGAAAGAATACC ((((((....))).))), for which the Tm in series [1] is 38 °C. Also, the folding enthalpy in series [2] is -25.6 kcal/mol.

As for GATCGTGGCTACGATC ((((((....)))))), in series [1], the Tm was 59 °C. Besides, the folding enthalpy in series [2] was -39.3 kcal/mol.

As for GCATTTGGAAACAAGTGC (((.(((....))).))), the Tm in series [1] was 46.3 °C. For the same sequence, in series [2], the folding enthalpy is -26.2 kcal/mol.

GCATTGCGAAAGCCTTGC (((..((....))..))): the Tm in series [1] was 39.3 °C. In series [2], the folding enthalpy is -25 kcal/mol.

With GAAGCGCCGAAAGGCTTC (((..(((....)))))), in series [1], the Tm is 32.3 °C. The folding enthalpy in series [2] is -10.5 kcal/mol.

Turning to CGTGCGGAAACGCAAACG ((((((....)))..))), the Tm in series [1] was determined as 45.3 °C. Moreover, the folding enthalpy in series [2] is -19.9 kcal/mol.

In the case of GATCTGAATTCAGATC ((((((....)))))), the Tm in series [1] was 50.2 °C. Moreover, in series [2], the folding enthalpy is -41.6 kcal/mol.

As to GCTTAAGGAAACTCAAGC ((((.((....)).)))), the Tm in series [1] is 28.3 °C. Further, in series [2], the folding enthalpy was -17.8 kcal/mol.

Regarding GATCCTCATAAGGATC ((((((....)))))), the Tm in series [1] is 52.6 °C. For the same sequence, the folding enthalpy in series [2] was -34.4 kcal/mol.

On to GGTAGAGCGAAAGCTACC (((..(((....)))))), for which the Tm in series [1] stood at 45.5 °C. In addition, the folding enthalpy in series [2] is -17.3 kcal/mol.

For the sequence GTTCAACGAAAGTTAAAC (((.(((....))).))), the Tm in series [1] came out at 30.7 °C. Also, in series [2], the folding enthalpy was -18.6 kcal/mol.

Turning to GAATGCCGAAAGGCTTC (((.(((....)))))), the Tm in series [1] is 43.6 °C. For the same sequence, in series [2], the folding enthalpy is -13.2 kcal/mol.

Turning to GGACACGAAAGTGCCTCC ((((((....)))..))), the Tm in series [1] stood at 42.1 °C. Besides, the folding enthalpy in series [2] was -16.7 kcal/mol.

For the sequence GGCATCGAAAGATGAGCC ((((((....)))..))), the Tm in series [1] was 44.1 °C. Moreover, the folding enthalpy in series [2] is -17 kcal/mol.

Consider GTCCCCGAAAGGGCTGAC ((((((....)))..))), for which the Tm in series [1] worked out at 34.8 °C. Also, the folding enthalpy in series [2] was -11.7 kcal/mol.

With GGGGTGGGAAACCGTCCC (((..((....))..))), the Tm in series [1] came out at 45.2 °C. Besides, in series [2], the folding enthalpy was -18.5 kcal/mol.

As for GCCACGCGAAAGCGGCGC ((..(((....)))..)), the Tm in series [1] is 60.8 °C. The folding enthalpy in series [2] was -15.9 kcal/mol.
